A selection: hits, their analogues and other compounds. The true share with any hit is near 2.5%.
ADAM17 inh = ADAM17 inhibition, QFRET primary screen. actives 0.83% (n = 370,000). AID 720648. recombinant ADAM17, EDANS/DABCYL FRET peptide cleavage. inhibition, % at 6.95 µM;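 active = inhibition above the mean of compounds lying between control limits plus 3 SD, set per campaign, cut at about 8.5% in these data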;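 note: 0% = DMSO-only wells as the low control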
Target sequence (P78536 215-824 limits assumed): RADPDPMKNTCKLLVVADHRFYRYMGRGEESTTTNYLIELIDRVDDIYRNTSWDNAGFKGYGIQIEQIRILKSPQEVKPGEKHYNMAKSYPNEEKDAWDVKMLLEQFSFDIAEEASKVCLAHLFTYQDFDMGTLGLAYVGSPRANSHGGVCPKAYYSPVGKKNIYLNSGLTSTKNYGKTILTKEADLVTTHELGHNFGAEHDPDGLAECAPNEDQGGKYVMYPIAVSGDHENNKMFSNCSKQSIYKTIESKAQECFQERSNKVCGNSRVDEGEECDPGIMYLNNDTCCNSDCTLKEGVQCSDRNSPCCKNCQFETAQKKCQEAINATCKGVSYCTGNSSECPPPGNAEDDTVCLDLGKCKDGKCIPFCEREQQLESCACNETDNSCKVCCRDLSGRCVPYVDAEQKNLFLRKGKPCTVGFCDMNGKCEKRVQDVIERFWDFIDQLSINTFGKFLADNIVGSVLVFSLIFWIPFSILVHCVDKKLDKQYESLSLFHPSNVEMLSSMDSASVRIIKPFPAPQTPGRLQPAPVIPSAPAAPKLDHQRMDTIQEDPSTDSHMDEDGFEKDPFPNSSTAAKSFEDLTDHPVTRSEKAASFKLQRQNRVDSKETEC
ADAM10 inh = inhibits human ADAM10. O14672. recombinant ADAM10, EDANS/DABCYL FRET peptide cleavage, 3 h. inhibition, % at 7 µM. actives 0.62% (n = 370,000);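 active = inhibition above a per-campaign cutoff equal to the mean of compounds falling between control-based bounds plus 3 SD, cut at about 20% in these data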;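 note: 0% = DMSO wells while the 100% control is not disclosed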
NR2E3 ag-1 = activates human photoreceptor nuclear receptor NR2E3; GST-NR2E3/biotin-RetCOR TR-FRET, 1536-well; AID 2300; inhibition of corepressor binding, % at 4.78 µM; Q9Y5X4; actives 0.12% (n = 320,000);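 active = percent inhibition above the cutoff of mean plus 3 SD of all tested compounds, set per screening campaign, cut at about 20% in these data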;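 note: 0% = DMSO wells and 100% = biotin wells as full block of FRET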
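Material: NR2E3–RetCOR corepressor complex / Incubation: Compound–protein incubation for 5 h at 4 °C / Dosing: compound at 4.8 µM, single dose / Detection: time-resolved FRET / Benchmarks: high control biotin, low control 0.6% DMSO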
NR2E3 ag-2 = agonists of human NR2E3 nuclear receptor; Q9Y5X4; CHO-S Gal4-NCOR/VP16-NR2E3 two-hybrid, luciferase; inhibition of corepressor binding, % at 3.98 µM; actives 0.35% (n = 360,000);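 active = inhibition above the mean of all tested compounds plus 3 SD, cut at about 70% in these data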;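 note: 0% = DMSO with NR2E3 transfected cells and 100% = cells lacking NR2E3 construct; higher means lower luciferase signal from less NR2E3 corepressor binding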
JMJD2C inh = human JMJD2C demethylase inhibition; Q9H3R0; GST-JMJD2C(1-420) H3K9me3 demethylation, DELFIA europium; inhibition, % at 2.35 µM; actives 0.069% (n = 330,000); AID 2099;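 active = more than half of a compound's replicate wells show inhibition beyond 50%, single wells judged on their own value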;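 note: signal counts dimethyl H3K9 product captured on neutravidin plate; 0% = median of DMSO wells and 100% = 0.3 times that DMSO median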
proKLK7 act = activates the human kallikrein-7 zymogen | purified proKLK7, EDANS-DABCYL substrate fluorescence; 100% is mature enzyme control, 0% vehicle | P49862 | AID 652039 | activation, % at 7 µM | actives 0.9% (n = 370,000);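 active = activation above the mean of all tested compounds plus 3 SD, computed per campaign excluding outliers beyond control limits, cut at about 13% in these data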
NR2E3 ag confirm = confirmation of human NR2E3 agonists; CHO-S mammalian two-hybrid NR2E3-NCOR, luciferase luminescence; actives 51% (n = 2,300); inhibition, % at 3.98 µM; shares compounds with NR2E3 ag-2;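 active = average inhibition above a cutoff equal to the mean inhibition of all tested compounds plus one SD, cut at about 70% in these data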;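 note: 0% = DMSO in NR2E3 cells and 100% = DMSO in cells lacking NR2E3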
GAL4-VP16 luc = counter-screen for NR2E3 agonists: GAL4-VP16 reporter inhibitors. shares compounds with NR2E3 ag-2. CHO-S GAL4-VP16 luciferase reporter, luminescence. inhibition, % at 3.98 µM. actives 29% (n = 2,300). AID 624379;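 active = mean inhibition above a cutoff equal to the average over all tested compounds plus one standard deviation, cut at about 70% in these data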;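 note: luciferase from a UAS reporter driven by GAL4-VP16 transactivation; 0% = DMSO with VP16-transfected cells and 100% = DMSO with cells lacking VP16; higher means less reporter light so more repression of VP16 activity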
* = called active by the depositor; . = not tested or not shown.

SMILES	ADAM17 inh	ADAM10 inh	NR2E3 ag-1	NR2E3 ag-2	JMJD2C inh	proKLK7 act	NR2E3 ag confirm	GAL4-VP16 luc
ClCCOCCCl	-5	-4	1	13	6	1	.	.
O=C(CN1C(=O)[C@@H](Cc2ccccc2)N=C(c2ccccc2)c2ccccc21)NC1CCCCC1	-3	-1	.	.	.	0	.	.
CCOc1c(Cl)cc(CNCCc2c[nH]c3ccccc23)cc1OC	5	10	3	-15	-2	1	.	.
Cc1[nH]c2ccc(OC(F)(F)F)cc2c1CCNCc1cccc([N+](=O)[O-])c1	-1	-6	3	1	39	-1	.	.
CCOc1cccc(CNCCc2c(C)[nH]c3ccc(OC(F)(F)F)cc23)c1O	3	4	2	98*	-10	0	90*	71
CCC(C)NC(=O)CCC(=O)OC1O[C@H]2OC3(C)CC[C@H]4[C@H](C)CCC(C1C)C24OO3 (stereo partly drawn)	-5	-20	.	103*	-1	0	97*	75*
COC(=O)C(O)(c1ccc(NC(=S)NC(=O)c2ccc(Cl)cc2Cl)cc1)C(F)(F)F (stereo not drawn)	7	16	2	8	1	0	.	.
CC[C@@H](O)C[C@H]1CCC[C@@]2(C[C@@H]3OC(=O)/C=C/[C@@](C)(O)[C@@H](O)[C@H](C)[C@@H](O)[C@H](OC4CCC(N(C)C)C(C)O4)[C@@H](O)[C@](C)(O)CCCCC/C=C/[C@@H]4CC(C)(C)O[C@@]4(O)C[C@H](O2)[C@H]3C)O1 (stereo partly drawn)	3	5	.	89*	.	-1	97*	87*
C=C1C(=O)O[C@@H]2C[C@@H](C)[C@@H]3C=CC(=O)[C@@]3(C)[C@@H](O)[C@H]12	-4	-6	8	100*	12	1	99*	54
COc1ccc(-n2nnnc2C(c2ccccc2)N2CCC3(CC2)C(=O)NCN3c2ccccc2)cc1 (stereo not drawn)	5	4	.	-31	.	0	.	.
N#CCC(=O)NN1Cc2ccccc2C1=N	-4	0	0	-13	5	0	.	.
CC(=O)OC1C(O)C(C)OC(OC2C(OC(=O)C3CCC4C(C3)OC3(CC(OC(=O)/C=C/c5ccccc5)C(C)CO3)C43CO3)OC(C)C(O)C2OC(C)=O)C1O (stereo not drawn)	-2	-12	.	103*	.	0	99*	99*
c1ccc2c(c1)[IH]c1ccccc1-2	-4	-9	.	100*	.	0	97*	88*
COC(=O)C12OCC34C(CC5C(C)=C(O)C(=O)CC5(C)C3C(O)C1O)OC(=O)C(OC(=O)/C=C(\C)C(C)C)C24 (stereo not drawn)	5	8	.	103*	.	0	100*	100*
O=c1[nH]c2ccccc2n1C1CCN(C(CCc2ccccc2)c2nnnn2-c2ccc3c(c2)OCCO3)CC1 (stereo not drawn)	0	10	.	48	.	0	51	15
C[C@H]1CCC/C=C/[C@@H]2C[C@H](O)C[C@H]2[C@H](O)/C=C/C(=O)O1	-1	1	5	95*	21	0	99*	65
CCOC(=O)[C@]12Cc3cc(C)ccc3[C@H]1N(C1CCCCC1)C(=O)c1cc(OC)ccc12	1	7	.	95*	.	0	99*	43
CC1=C2C3OC(=O)C(C)C3CC[C@@]2(C)C=CC1=O (stereo partly drawn)	-2	0	2	6	-11	0	.	.
O=C(CN1CCOCC1)c1cccc2ccccc12	-1	2	2	-3	-10	-1	.	.

Screening data deposited in PubChem BioAssay by several laboratories.
